Data set [1] addresses Coagulation factor X (Homo sapiens, UniProt P00742). Briefly: Inhibition of human coagulation factor 10a using N-benzoyl-Ile-Glu-(OH, OMe)-Gly-Arg-pNA as substrate by spectrophotometric analysis. In short, it runs like this:
(§1)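 Purified human enzymes; reaction started by adding enzyme to substrate with or without inhibitor, excess substrate and inhibitor over enzyme, 1% DMSO, room temperature, 10–120 min. pNA read at 405 nm. FXIa, FXIIa and chymotrypsin in HEPES pH 7.4 with NaCl, KCl and PEG; FXa and kallikrein in phosphate pH 7.5; FVIIa in HEPES with CaCl2. IC50 from duplicates over 8–11 concentrations, converted to Ki assuming competitive inhibition.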

The target of data set [2] is T1, Coagulation factor XII (Homo sapiens, UniProt P00748).
T1 sequence (P00748 whole entry): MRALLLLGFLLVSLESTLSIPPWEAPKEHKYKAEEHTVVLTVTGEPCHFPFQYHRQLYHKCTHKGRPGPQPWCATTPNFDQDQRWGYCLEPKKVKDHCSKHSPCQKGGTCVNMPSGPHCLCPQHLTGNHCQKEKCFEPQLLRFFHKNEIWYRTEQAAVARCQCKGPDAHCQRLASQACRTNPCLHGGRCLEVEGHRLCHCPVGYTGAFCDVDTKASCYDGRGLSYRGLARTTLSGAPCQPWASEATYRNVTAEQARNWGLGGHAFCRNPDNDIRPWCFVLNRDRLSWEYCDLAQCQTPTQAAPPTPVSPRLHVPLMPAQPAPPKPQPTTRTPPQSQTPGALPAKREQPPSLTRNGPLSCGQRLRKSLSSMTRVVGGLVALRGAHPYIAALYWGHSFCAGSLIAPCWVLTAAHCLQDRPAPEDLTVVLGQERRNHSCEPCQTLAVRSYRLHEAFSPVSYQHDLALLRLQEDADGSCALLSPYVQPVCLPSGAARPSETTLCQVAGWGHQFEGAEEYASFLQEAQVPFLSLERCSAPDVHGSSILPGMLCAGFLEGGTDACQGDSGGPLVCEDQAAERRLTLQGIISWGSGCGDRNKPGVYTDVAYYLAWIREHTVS
Put plainly: Inhibition of human coagulation factor 12a using H-(D)-CHT-Gly-Arg-pNA as substrate by spectrophotometric analysis. In short, it runs like this: as §1

For data set [3], the target named is Coagulation factor IX (Homo sapiens, UniProt P00740). Briefly: Inhibition of human coagulation factor 9a by spectrophotometric analysis. In short, it runs like this: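 Purified human factor IXa; buffer 50 mM Tris pH 7.4, 100 mM NaCl, 5 mM CaCl2, 0.5% PEG 8000, 2% DMSO; room temperature. Reaction started with enzyme added to substrate ± inhibitor, in excess substrate and inhibitor, for 10–120 min. Rate read as pNA A405 or AMC fluorescence. Duplicate IC50s from 8–11 concentrations; Ki = IC50/(1+[S]/Km), assuming competitive inhibition.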
Coagulation factor IX, sequence (P00740 47-191 limits assumed): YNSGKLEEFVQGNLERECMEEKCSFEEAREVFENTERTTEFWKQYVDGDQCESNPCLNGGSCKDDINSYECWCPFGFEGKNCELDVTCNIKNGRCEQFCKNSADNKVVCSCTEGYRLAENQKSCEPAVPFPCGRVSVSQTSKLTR
Coagulation factor IX, sequence (P00740 227-461 limits assumed): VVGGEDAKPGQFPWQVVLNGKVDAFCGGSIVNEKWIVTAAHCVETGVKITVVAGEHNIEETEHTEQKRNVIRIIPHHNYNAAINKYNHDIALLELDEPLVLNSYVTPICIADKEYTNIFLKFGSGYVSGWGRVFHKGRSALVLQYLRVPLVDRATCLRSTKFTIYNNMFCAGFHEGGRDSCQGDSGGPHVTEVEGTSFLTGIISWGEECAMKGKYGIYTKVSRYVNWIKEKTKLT

Data set [4] addresses Prothrombin (Homo sapiens, UniProt P00734). Briefly: Inhibition of human coagulation thrombin using pyro-Glu-Pro-Argp-NA as substrate by spectrophotometric analysis. The procedure, abridged:
(§2)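 Purified enzymes (α-thrombin; trypsin) in 100 mM sodium phosphate pH 7.5, 200 mM NaCl, 0.5% PEG 8000, 1% DMSO final, room temperature. Enzyme added last to substrate ± inhibitor, with substrate and inhibitor in excess. pNA release read at 405 nm over 10−120 min. IC50 from duplicate runs over 8−11 concentrations, then converted to Ki assuming competitive inhibition, using Km.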

In data set [5] the target is Trypsin (Homo sapiens, UniProt P07477+P07478+P35030). Briefly: Inhibition of human coagulation trypsin using N-benzoyl-Ile-Glu-(OH, OMe)-Gly-Arg-pNA as substrate by spectrophotometric analysis. It is filed as protein assay. In short, it runs like this: as §2
Data set [6] relates to Plasma. Put plainly: Anticoagulant activity in healthy human plasma assessed as prothrombin time by PT assay. It counts as functional. The procedure, abridged:
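Citrated healthy-volunteer plasma spiked with inhibitor (10 mM DMSO stock diluted in plasma, up to seven concentrations). PT with Thromboplastin C-Plus: plasma warmed 3 min at 37 °C before reagent was added. Duplicates, as mean ratio to baseline control. Concentration that doubles clotting time by linear interpolation, as total plasma concentration.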

Data set [7] deals with Coagulation factor XI (Homo sapiens, UniProt P03951). Briefly: Inhibition of human coagulation factor 11a using p-nitroaniline as substrate assessed as substrate hydrolysis at 37 degC by spectrophotometrically. The procedure, abridged:
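Purified human FXIa in 50 mM HEPES pH 7.4, 145 mM NaCl, 5 mM KCl, 0.1% PEG 8000, run at 37 °C, 1% DMSO final. Enzyme added last to substrate ± inhibitor, with substrate and inhibitor in excess. pNA release read at 405 nm. IC50 from duplicate 8–11-point series, converted to Ki assuming competitive inhibition, Ki = IC50/(1+[S]/Km).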

A short description of data set [8]: Inhibition of rabbit coagulation factor 11a using p-nitroaniline as substrate assessed as substrate hydrolysis by spectrophotometrically. Also on record: species or system Oryctolagus cuniculus.
Data set [9] in a line: Inhibition of rabbit coagulation factor 11a using p-nitroaniline as substrate assessed as substrate hydrolysis at 37 degC by spectrophotometrically. Also on record: species or system Oryctolagus cuniculus. In short, it runs like this: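 Rabbit FXIa, chromogenic pNA-release read at 405 nm, run at 37 °C. IC50 from duplicate determinations over 8–11 concentrations, converted to Ki by Ki = IC50/(1+[S]/Km), assuming competitive inhibition.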

The nature of data set [10]: Inhibition of rabbit coagulation thrombin using pyro-Glu-Pro-Argp-NA as substrate by spectrophotometric analysis. Also on record: species or system Oryctolagus cuniculus.
For data set [11], the target named is T2, Coagulation factor VII (Oryctolagus cuniculus, UniProt P98139).
T2 sequence (P98139 whole entry): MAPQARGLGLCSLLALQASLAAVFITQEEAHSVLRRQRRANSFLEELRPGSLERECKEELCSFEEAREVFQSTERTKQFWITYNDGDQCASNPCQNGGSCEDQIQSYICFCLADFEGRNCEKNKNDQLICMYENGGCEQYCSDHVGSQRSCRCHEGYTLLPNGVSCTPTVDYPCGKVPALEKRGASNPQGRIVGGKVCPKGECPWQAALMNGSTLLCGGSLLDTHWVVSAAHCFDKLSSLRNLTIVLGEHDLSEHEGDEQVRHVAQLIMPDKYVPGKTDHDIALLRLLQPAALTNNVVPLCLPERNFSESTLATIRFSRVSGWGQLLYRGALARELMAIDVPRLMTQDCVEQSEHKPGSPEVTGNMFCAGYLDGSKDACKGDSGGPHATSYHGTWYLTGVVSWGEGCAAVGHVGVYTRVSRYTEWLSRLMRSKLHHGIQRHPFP
Briefly: Inhibition of rabbit coagulation factor 7a using H-(D)-Ile-Pro-Arg-pNA as substrate by spectrophotometric analysis.

A short description of data set [12]: Inhibition of rabbit plasma kallikrein using H-D-Pro-Phe-Arg-pNA as substrate. It is filed as cell-free, Oryctolagus cuniculus.
The nature of data set [13]: Anticoagulant activity in rabbit plasma assessed as concentration required to 2 fold prolong clotting time by aPTT assay. It counts as functional, Oryctolagus cuniculus.
Data set [14] is described as follows: Cmax in rabbit plasma at 0.5 mg/kg, iv. It is filed as ADME, organism-based, Oryctolagus cuniculus. Also on record: dose 0.5 mg/kg, route intravenous. The procedure, abridged: (§3)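 Single iv dose of 0.5 mg/kg in rabbits; concentrations measured in rabbit plasma.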
A short description of data set [15]: Volume of distribution at steady state in rabbit plasma at 0.5 mg/kg, iv. It counts as ADME, organism-based, Oryctolagus cuniculus. Also on record: dose 0.5 mg/kg, route intravenous. The settings on record: read-out: Vdss. The procedure, abridged:
as §3

The nature of data set [16]: Half life in rabbit plasma at 0.5 mg/kg, iv. It counts as ADME, organism-based, Oryctolagus cuniculus. The arrangement: dose 0.5 mg/kg, route intravenous. In short, it runs like this: as §3

Some results are limits rather than exact numbers.

Coagulation factor XI, sequence (P03951 19-387 limits assumed): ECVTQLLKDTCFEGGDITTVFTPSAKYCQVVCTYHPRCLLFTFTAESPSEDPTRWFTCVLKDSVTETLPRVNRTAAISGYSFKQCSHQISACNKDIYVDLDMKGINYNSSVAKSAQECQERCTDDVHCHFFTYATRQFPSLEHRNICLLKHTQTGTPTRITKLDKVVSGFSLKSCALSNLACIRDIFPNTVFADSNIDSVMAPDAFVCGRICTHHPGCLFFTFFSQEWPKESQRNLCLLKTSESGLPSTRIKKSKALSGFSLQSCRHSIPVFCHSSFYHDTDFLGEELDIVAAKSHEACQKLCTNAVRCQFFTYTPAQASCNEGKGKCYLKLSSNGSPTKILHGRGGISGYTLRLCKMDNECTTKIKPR
Coagulation factor XI, sequence (P03951 388-625 limits assumed): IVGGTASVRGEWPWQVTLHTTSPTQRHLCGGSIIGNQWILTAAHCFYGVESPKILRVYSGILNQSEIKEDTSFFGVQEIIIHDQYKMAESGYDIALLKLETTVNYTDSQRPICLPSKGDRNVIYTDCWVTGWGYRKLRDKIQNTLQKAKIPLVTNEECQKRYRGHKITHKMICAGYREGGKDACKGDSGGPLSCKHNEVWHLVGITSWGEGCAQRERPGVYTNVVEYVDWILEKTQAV
Coagulation factor X, sequence (P00742 41-179 limits assumed): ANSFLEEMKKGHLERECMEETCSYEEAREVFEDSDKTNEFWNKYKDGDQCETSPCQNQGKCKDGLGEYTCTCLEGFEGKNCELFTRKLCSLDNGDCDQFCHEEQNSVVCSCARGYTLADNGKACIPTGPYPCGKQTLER
Coagulation factor X, sequence (P00742 235-488 limits assumed): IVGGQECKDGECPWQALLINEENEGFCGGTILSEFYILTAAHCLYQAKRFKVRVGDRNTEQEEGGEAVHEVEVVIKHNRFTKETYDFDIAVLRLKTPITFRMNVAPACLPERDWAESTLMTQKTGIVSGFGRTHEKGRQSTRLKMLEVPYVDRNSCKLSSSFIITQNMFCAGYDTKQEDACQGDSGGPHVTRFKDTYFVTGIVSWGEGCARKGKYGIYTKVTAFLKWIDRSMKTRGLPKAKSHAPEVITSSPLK

In the case of `NC[C@H]1CC[C@H](C(=O)N[C@@H](Cc2ccccc2)c2nc(-c3ccc4c(N)n[nH]c4c3)c(Cl)[nH]2)CC1.O=C(O)C(F)(F)F`, the Ki (commonly a dissociation constant, usually derived from enzyme kinetics or from competition with a known ligand) was 6.39 µM in data set [1]; 9.22 µM in data set [2]; above 34.9 µM in data set [3]; above 12.6 µM in [4]; 0.023 µM in data set [5]; 0.0008 µM in data set [7]. Moreover, the Ki in data set [8] is 0.0006 µM; in [9] it was 0.0012 µM; in [10], above 20 µM; in [11], 10 µM; in [12] it was 0.021 µM. For the same molecule, the 2PT in data set [6] was above 40 µM. In data set [13], the 2aPTT came out at 2 µM. Also, the Cmax (usually the maximum level reached in the sampled fluid or tissue) in data set [14] was 2470 nM. Moreover, the Vd in data set [15] came to 0.7 L/kg. Further, in data set [16], the half-life (commonly how long it takes for the measured level to halve) is 1 h.

Source of the values: ChEMBL document CHEMBL3351269, “Phenylimidazoles as potent and selective inhibitors of coagulation factor XIa with in vivo antithrombotic activity” (J Med Chem, 2014).
